According to PubChem BioAssay AID623915 (Johns Hopkins Ion Channel Center, 2012):
Several values for one entry are separate records, joined by “and”; a condition that tells them apart may be missing. Equal entries are not always repeated. Activity calls are given as the source filed them.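 How the source made its calls: active means more than 50% block of the TASK1 potassium channel current at 10 µM; inactive means the rest.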

Biological target: Potassium channel subfamily K member 3 (Rattus norvegicus) (UniProt O54912)
Sequence (O54912 whole entry, looked up): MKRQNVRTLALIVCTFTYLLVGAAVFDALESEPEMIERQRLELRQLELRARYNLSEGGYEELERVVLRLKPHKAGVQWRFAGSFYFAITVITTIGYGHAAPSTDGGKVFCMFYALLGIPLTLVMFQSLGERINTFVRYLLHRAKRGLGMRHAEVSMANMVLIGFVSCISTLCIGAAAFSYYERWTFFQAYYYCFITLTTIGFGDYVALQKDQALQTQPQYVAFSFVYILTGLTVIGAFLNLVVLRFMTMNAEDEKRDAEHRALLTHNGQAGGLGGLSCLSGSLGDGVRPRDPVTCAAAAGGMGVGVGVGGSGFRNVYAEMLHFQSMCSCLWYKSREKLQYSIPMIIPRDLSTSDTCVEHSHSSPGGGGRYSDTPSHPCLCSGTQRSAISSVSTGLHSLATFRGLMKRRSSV
Assay: KCNK3 channel block by electrophysiology – automated electrophysiology, QPatch, CHO cells, selectivity assay for KCNK9 inhibitor project, SAR follow-up (AID 623915)
Settings: CHO-TASK1 cells, QPatch whole-cell current inhibition
Outline: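 Detection: automated patch clamp, current read at -30 mV; material: Inducible-TASK1 CHO cells; schedule: 5 min exposure at each compound concentration; medium: external bath solution with 140 mM K+, pH 7.40; read-out: per-cell IC50 from Hill fit, slope one, fractional block 0–1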

| IC50 | outcome | SMILES |
| --- | --- | --- |
| 1960 nM and 6430 nM |  | C[C@@H]([C@@H]1CC2CC[C@H]1C2)n1c(-c2ccsc2)n[nH]c1=S |
| 820 nM |  | CC(C1CC2CCC1C2)n1c(-c2ccco2)n[nH]c1=S (stereo unspecified) |
| 3200 nM |  | C[C@@H]([C@@H]1CC2CC[C@H]1C2)n1c(-c2ccco2)n[nH]c1=S |
|  | inactive | C[C@H]([C@@H]1CC2CC[C@H]1C2)n1c(-c2ccsc2)n[nH]c1=S |
| 6430 nM |  | C[C@H](C1CCCCC1)n1c(-c2ccsc2)n[nH]c1=S |
| 1850 nM |  | CC(C1CC2CCC1C2)n1c(-c2ccco2)nn(CCc2ccncc2)c1=S (stereo unspecified) |
